Here are results for 22 molecules from ChEMBL document CHEMBL3351980, “Michael acceptor approach to the design of new salvinorin A-based high affinity ligands for the kappa-opioid receptor” (Eur J Med Chem, 2014).

The target of test [1] is T1, Kappa-type opioid receptor (Homo sapiens, UniProt P41145). Briefly: Inhibition of human kappa opioid receptor expressed in HEK293T cells assessed as inhibition of cAMP production after 30 mins. In kind it is functional, cell-based, HEK-293T. On the technique in general: Cyclic AMP is a second messenger, typically raised through Gs and lowered through Gi signalling.
Test [2] has as its target Delta-type opioid receptor (Homo sapiens, UniProt P41143). Briefly: Displacement of [3H]DADLE from delta opioid receptor (unknown origin) expressed in HEK293T cells after 1.5 hrs by radioligand binding assay. The class given is cell-based, HEK-293T. A general note: Displacement assays read how much labelled ligand stays bound in the presence of the test substance.
The target of a further test is Mu-type opioid receptor (Homo sapiens, UniProt P35372). The experiment in a line: Displacement of [3H]DAMGO from mu opioid receptor (unknown origin) expressed in HEK293T cells after 1.5 hrs by radioligand binding assay. The class given is cell-based, HEK-293T.
In test [3] the target is T1, Kappa-type opioid receptor. Briefly: Displacement of [3H]U69593 from kappa opioid receptor (unknown origin) expressed in HEK293T cells after 1.5 hrs by radioligand binding assay. The class given is cell-based, HEK-293T. In a few lines:
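HEK293T cells stably expressing KOR were hypotonically lysed in 50 mM Tris-HCl, 10 mM MgCl2, 0.1 mM EDTA, pH 7.4, and membranes were pelleted. Samples were filtered onto PEI-soaked GF/A filters and scintillation counted. Ki came from a one-site competition fit.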

Test [4] is filed under the species Homo sapiens. Briefly: Selectivity ratio of Ki for mu opioid receptor (unknown origin) to ratio of Ki for kappa opioid receptor (unknown origin).
For test [5], the species on record is Homo sapiens. Briefly: Selectivity ratio of Ki for delta opioid receptor (unknown origin) to ratio of Ki for kappa opioid receptor (unknown origin).

Delta-type opioid receptor, sequence (P41143 whole entry): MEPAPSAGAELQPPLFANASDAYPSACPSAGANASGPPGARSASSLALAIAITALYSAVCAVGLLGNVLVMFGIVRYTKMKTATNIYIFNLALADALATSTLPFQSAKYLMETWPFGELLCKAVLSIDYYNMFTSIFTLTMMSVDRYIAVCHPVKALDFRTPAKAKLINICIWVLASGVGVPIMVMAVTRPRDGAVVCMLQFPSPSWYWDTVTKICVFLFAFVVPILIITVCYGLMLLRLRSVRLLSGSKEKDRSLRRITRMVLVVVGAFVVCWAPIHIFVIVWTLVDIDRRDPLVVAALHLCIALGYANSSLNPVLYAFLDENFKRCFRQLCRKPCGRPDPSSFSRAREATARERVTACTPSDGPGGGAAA
T1 sequence (P41145 whole entry): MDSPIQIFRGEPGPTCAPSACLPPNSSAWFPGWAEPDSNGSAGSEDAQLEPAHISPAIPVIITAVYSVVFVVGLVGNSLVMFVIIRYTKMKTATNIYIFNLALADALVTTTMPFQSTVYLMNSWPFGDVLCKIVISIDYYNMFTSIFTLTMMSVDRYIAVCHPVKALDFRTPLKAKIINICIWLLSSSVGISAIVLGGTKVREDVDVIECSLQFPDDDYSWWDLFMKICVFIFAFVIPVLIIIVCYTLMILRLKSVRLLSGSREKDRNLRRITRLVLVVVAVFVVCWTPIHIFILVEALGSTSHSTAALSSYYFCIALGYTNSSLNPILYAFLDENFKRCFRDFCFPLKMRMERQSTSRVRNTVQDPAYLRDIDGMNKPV
Mu-type opioid receptor, sequence (P35372 whole entry): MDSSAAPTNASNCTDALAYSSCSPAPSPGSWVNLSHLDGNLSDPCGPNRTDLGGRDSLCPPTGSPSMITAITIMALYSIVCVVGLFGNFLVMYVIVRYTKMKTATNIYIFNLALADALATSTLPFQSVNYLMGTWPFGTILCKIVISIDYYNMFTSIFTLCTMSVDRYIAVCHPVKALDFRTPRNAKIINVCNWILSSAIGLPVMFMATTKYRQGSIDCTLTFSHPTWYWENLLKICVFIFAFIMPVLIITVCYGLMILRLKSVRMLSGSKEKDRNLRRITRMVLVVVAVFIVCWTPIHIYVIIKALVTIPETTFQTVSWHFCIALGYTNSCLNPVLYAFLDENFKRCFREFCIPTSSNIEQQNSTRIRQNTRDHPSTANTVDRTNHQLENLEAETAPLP

Turning to `C/C=C(\C)C(=O)O[C@H]1C[C@@H](C(=O)OC)[C@]2(C)CC[C@H]3C(=O)O[C@H](c4ccoc4)C[C@]3(C)[C@H]2C1=O`, the EC50 (in general, the midpoint of the concentration-response curve) in test [1] amounted to 477 nM. Further, the results for the Ki (in test [2]; at Mu-type opioid receptor; in test [3]) were over 10000 nM, over 10000 nM and 153 nM, respectively.

Turning to `COC(=O)[C@@H]1C[C@H](OC(=O)/C=C/c2cc(OC)c(OC)c(OC)c2)C(=O)[C@H]2[C@@]1(C)CC[C@H]1C(=O)O[C@H](c3ccoc3)C[C@]21C`, in test [1], the concentration giving a half-maximal response (EC50) is 1800 nM. The Ki (in test [2]; at Mu-type opioid receptor; in test [3]) was over 10000 nM in each case.

Take `C/C=C/C(=O)O[C@H]1C[C@@H](C(=O)OC)[C@]2(C)CC[C@H]3C(=O)O[C@H](c4ccoc4)C[C@]3(C)[C@H]2C1=O`: the 50% effective concentration (EC50) in test [1] stood at 11 nM. For the same molecule, the Ratio Ki in the test listed under Homo sapiens [4] is 21. The figures for the Ki (in test [2]; at Mu-type opioid receptor; in test [3]) were over 10000 nM, 540 nM and 25.3 nM, respectively.

Take `COC(=O)[C@@H]1C[C@H](OC(=O)/C=C/c2cccnc2)C(=O)[C@H]2[C@@]1(C)CC[C@H]1C(=O)O[C@H](c3ccoc3)C[C@]21C`: the EC50 in test [1] was 1760 nM. In addition, the figures for the inhibition constant (Ki) (in test [2]; at Mu-type opioid receptor; in test [3]) were 4890 nM, 334 nM and over 10000 nM, respectively.

On to `C=C(C)C(=O)O[C@H]1C[C@@H](C(=O)OC)[C@]2(C)CC[C@H]3C(=O)O[C@H](c4ccoc4)C[C@]3(C)[C@H]2C1=O`, for which the Ki (usually the equilibrium dissociation constant of an inhibitor or competing ligand from its target) in test [2] is 7820 nM; on Mu-type opioid receptor it was over 10000 nM; in test [3], 34 nM. Moreover, in the test listed under Homo sapiens [5], the Ratio Ki was determined as 221.

Take `COC(=O)[C@@H]1C[C@H](OC(=O)/C=C/c2ccccc2C(F)(F)F)C(=O)[C@H]2[C@@]1(C)CC[C@H]1C(=O)O[C@H](c3ccoc3)C[C@]21C`: the concentration giving a half-maximal response (EC50) in test [1] was 20 nM. Moreover, the Ki in test [2] was over 10000 nM; at Mu-type opioid receptor it was over 10000 nM; in test [3], 130 nM.

For the molecule `COC(=O)[C@@H]1C[C@H](OC(=O)/C=C/c2ccsc2)C(=O)[C@H]2[C@@]1(C)CC[C@H]1C(=O)O[C@H](c3ccoc3)C[C@]21C`, the EC50 in test [1] was 582 nM. Also, the Ratio Ki turned out to be 0.06 in the test listed under Homo sapiens [4] and 0.75 in the test listed under Homo sapiens [5]. Also, the inhibition constant Ki in test [2] was 228 nM; at Mu-type opioid receptor it was 18 nM; in test [3] it was 304 nM.

With `COC(=O)[C@@H]1C[C@H](OC(=O)/C=C/c2ccccc2OC)C(=O)[C@H]2[C@@]1(C)CC[C@H]1C(=O)O[C@H](c3ccoc3)C[C@]21C`, the half-maximal effective concentration (EC50) in test [1] turned out to be 10 nM. For the same molecule, the Ki in test [2] was over 10000 nM; on Mu-type opioid receptor it was over 10000 nM; in test [3] it was 64.9 nM.

Regarding `C=CCC(=O)O[C@H]1C[C@@H](C(=O)OC)[C@]2(C)CC[C@H]3C(=O)O[C@H](c4ccoc4)C[C@]3(C)[C@H]2C1=O`, the Ki in test [2] was determined as 3260 nM.

On to `C=CC(C)C(=O)O[C@H]1C[C@@H](C(=O)OC)[C@]2(C)CC[C@H]3C(=O)O[C@H](c4ccoc4)C[C@]3(C)[C@H]2C1=O` (some centres undefined), for which the concentration for a half-maximal effect (EC50) in test [1] worked out at 37 nM. For the same molecule, the Ratio Ki in the test filed under Homo sapiens [4] came to 15; in the test listed under Homo sapiens [5], 105. Also, the inhibitory constant (Ki) in test [2] turned out to be 3030 nM; at Mu-type opioid receptor it was 439 nM; in test [3], 28.8 nM.

For `COC(=O)[C@@H]1C[C@H](OC(=O)/C=C/c2ccc3c(c2)OCO3)C(=O)[C@H]2[C@@]1(C)CC[C@H]1C(=O)O[C@H](c3ccoc3)C[C@]21C`, in test [1], the EC50 was 50 nM. Also, the Ratio Ki in the test listed under Homo sapiens [4] came out at 8.7. The results for the Ki (in test [2]; at Mu-type opioid receptor; in test [3]) were over 10000 nM, 2820 nM and 323 nM, respectively.

As to `COC(=O)[C@@H]1C[C@H](OC(=O)C=C(C)C)C(=O)[C@H]2[C@@]1(C)CC[C@H]1C(=O)O[C@H](c3ccoc3)C[C@]21C`, the 50% effective concentration (EC50) in test [1] came out at 698 nM. Also, the Ratio Ki in the test listed under Homo sapiens [4] was found to be 0.73; in the test listed under Homo sapiens [5] it was 6.8. Moreover, the Ki in test [2] was determined as 2630 nM; on Mu-type opioid receptor, 284 nM; in test [3], 385 nM.

On to `COC(=O)[C@@H]1C[C@H](OC(=O)/C=C/c2cc(C(F)(F)F)ccc2C(F)(F)F)C(=O)[C@H]2[C@@]1(C)CC[C@H]1C(=O)O[C@H](c3ccoc3)C[C@]21C`, for which the EC50 in test [1] was 1210 nM. For the same molecule, the figures for the Ki (in test [2]; on Mu-type opioid receptor; in test [3]) were 5870 nM, over 10000 nM and over 10000 nM, respectively.

Regarding `COC(=O)[C@@H]1C[C@H](OC(=O)/C=C/c2ccc(OC)cc2)C(=O)[C@H]2[C@@]1(C)CC[C@H]1C(=O)O[C@H](c3ccoc3)C[C@]21C`, the EC50 in test [1] was found to be 21 nM. The inhibition constant (Ki) was over 10000 nM in test [2], over 10000 nM at Mu-type opioid receptor and 135 nM in test [3].

With `COC(=O)[C@@H]1C[C@H](OC(=O)/C=C/c2ccc([N+](=O)[O-])cc2)C(=O)[C@H]2[C@@]1(C)CC[C@H]1C(=O)O[C@H](c3ccoc3)C[C@]21C`, the EC50 in test [1] worked out at 32 nM. In addition, the Ki in test [2] was over 10000 nM; on Mu-type opioid receptor it was over 10000 nM; in test [3], 281 nM.

For the molecule `COC(=O)[C@@H]1C[C@H](OC(=O)/C=C/c2ccccc2[N+](=O)[O-])C(=O)[C@H]2[C@@]1(C)CC[C@H]1C(=O)O[C@H](c3ccoc3)C[C@]21C`, in test [1], the EC50 was 33 nM. For the same molecule, the inhibition constant Ki in test [2] is over 10000 nM; at Mu-type opioid receptor, over 10000 nM; in test [3] it was 148 nM.

Turning to `C=C(C)CC(=O)O[C@H]1C[C@@H](C(=O)OC)[C@]2(C)CC[C@H]3C(=O)O[C@H](c4ccoc4)C[C@]3(C)[C@H]2C1=O`, in test [1], the EC50 turned out to be 25 nM. Besides, the Ratio Ki in the test filed under Homo sapiens [4] came out at 60. The Ki in test [2] is over 10000 nM; on Mu-type opioid receptor, 362 nM; in test [3] it was 6 nM.

Regarding `COC(=O)[C@@H]1C[C@H](OC(=O)/C=C/c2ccc(C(F)(F)F)cc2)C(=O)[C@H]2[C@@]1(C)CC[C@H]1C(=O)O[C@H](c3ccoc3)C[C@]21C`, the concentration for a half-maximal effect (EC50) in test [1] stood at 642 nM. The Ratio Ki in the test filed under Homo sapiens [4] and in the test filed under Homo sapiens [5] was 1 in each case. Besides, the Ki (in test [2]; on Mu-type opioid receptor; in test [3]) was over 10000 nM each time.

Regarding `COC(=O)[C@@H]1C[C@H](OC(=O)/C=C/c2ccccc2)C(=O)[C@H]2[C@@]1(C)CC[C@H]1C(=O)O[C@H](c3ccoc3)C[C@]21C`, the concentration giving a half-maximal response (EC50) in test [1] amounted to 7 nM. For the same molecule, the figures for the Ratio Ki in the test listed under Homo sapiens [4] and in the test filed under Homo sapiens [5] were 5.4 and 73, respectively. Also, the Ki was determined as 700 nM in test [2], 52 nM on Mu-type opioid receptor and 9.6 nM in test [3].

For the molecule `COC(=O)[C@@H]1C[C@H](OC(=O)/C=C/c2cc(OC)ccc2OC)C(=O)[C@H]2[C@@]1(C)CC[C@H]1C(=O)O[C@H](c3ccoc3)C[C@]21C`, the EC50 in test [1] stood at 38 nM. Moreover, the inhibition constant Ki in test [2] was over 10000 nM; on Mu-type opioid receptor, over 10000 nM; in test [3], 581 nM.

For `COC(=O)[C@@H]1C[C@H](OC(=O)/C=C/c2ccc(OC)cc2OC)C(=O)[C@H]2[C@@]1(C)CC[C@H]1C(=O)O[C@H](c3ccoc3)C[C@]21C`, the EC50 in test [1] came to 27 nM. The figures for the Ki (in test [2]; at Mu-type opioid receptor; in test [3]) were over 10000 nM, over 10000 nM and 162 nM, respectively.

As to `C=CC(=O)O[C@H]1C[C@@H](C(=O)OC)[C@]2(C)CC[C@H]3C(=O)O[C@H](c4ccoc4)C[C@]3(C)[C@H]2C1=O`, the EC50 in test [1] came out at 137 nM. For the same molecule, the Ratio Ki in the test filed under Homo sapiens [4] worked out at 54. Moreover, the inhibition constant Ki in test [2] was over 10000 nM; at Mu-type opioid receptor it was 979 nM; in test [3], 18.1 nM.
